Where two headings read alike, the source gives them in different places.
Experiments:
Assay type in all cases: cell-based
HCT116 cells = experiment: WST-1 cell viability assay, HCT116; conditions: read-out: IC50 of viability; HCT116, WST-1, 48 h
Procedure, shortened: (§1)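 Cells grown in DMEM or RPMI 1640 with 10% FBS and 1% penicillin/streptomycin at 37 °C, 5% CO2. Seeded at 5 × 10^3 cells/well and held 24 h at 37 °C, then exposed to test compound for 48 h. WST-1 absorbance was read at 450 nm, in triplicate. IC50 was taken as the concentration giving 50% growth inhibition versus control.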

A549 cells = experiment: WST-1 cell viability assay, A549; conditions: read-out: IC50 of viability
Procedure, shortened: as §1

PLD = PLD activity inhibition in A549 cells; conditions: read-out: IC50 for PLD inhibition

| Compound | IC50 (HCT116 cells) | IC50 (A549 cells; A549, WST-1, 48 h) | IC50 (PLD) | IC50 (A549 cells; Homo sapiens, A549, 48 h) |
| --- | --- | --- | --- | --- |
| N-(3,4-Dihydroxyphenyl)-5-fluoro-1H-indole-2-carboxamide [4c] | > 50 µM | > 200 µM | 4.31 µM | – |
| 3,5-Bis(trifluoromethyl)phenyl 5-Fluoro-1H-indole-2-carboxylate [3ac] | > 50 µM | 50 µM | 3.1 µM | – |
| C[C@@H](CN1CCC(n2c(=O)[nH]c3cc(Cl)ccc32)CC1)NC(=O)c1ccc2ccccc2c1 [VU0155069, reference compound] | – | – | – | 18.5 µM |

From article PMC11913021 (Journal of Medicinal Chemistry, 2024)
